Source: ChEMBL document CHEMBL3112527, “Quinoline-pyrimidine hybrids: synthesis, antiplasmodial activity, SAR, and mode of action studies” (J Med Chem, 2014)
In brackets after ≈: the same amount, converted by molar mass. Activity calls are given as the source filed them. The rule behind the calls is not given here.

What was measured:
[1] = tested on: Vesicular stomatitis virus; experiment: Antiviral activity against Vesicular stomatitis virus infected in human HeLa cells assessed as inhibition of virus-induced cytopathicity; format: functional, organism-based
Outline: (§1)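 Confluent monolayers in 96-well plates were inoculated with 100 CCID50 of virus in the presence of varying concentrations of compound. Read-out was inhibition of virus-induced cytopathicity, compared with untreated infected cultures. Cytotoxicity was judged microscopically or by MTT viability staining.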

[2] = tested on: Plasmodium falciparum; experiment: Antiplasmodial activity against chloroquine-sensitive asexual erythrocytic stage of Plasmodium falciparum D10 assessed as parasite growth inhibition by lactate dehydrogenase assay; format: functional, organism-based
Outline: (§2)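 Parasite lactate dehydrogenase assay (modified Makler method). Samples held as 20 mg/mL stocks in DMSO, diluted on test day. Full dose-response: starting at 10 μg/mL, 2-fold serial dilution in complete medium over 10 concentrations down to 0.02 μg/mL. Chloroquine, artesunate and MMV390048 served as references. IC50 from nonlinear dose-response curve fitting; mean of three independent experiments.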

[3] = tested on: Feline coronavirus; experiment: Antiviral activity against Feline coronavirus infected in cat CRFK cells assessed as inhibition of virus-induced cytopathicity; format: functional, organism-based
Outline: (§3)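 Confluent monolayers (HEL, Vero, HeLa or CrFK, as applicable) were inoculated with 100 CCID50 of virus, with 1 CCID50 being the dose that infects 50% of cultures. Infection ran in the presence of varying compound concentrations. Inhibition of virus-induced cytopathicity was scored against infected cultures left untreated.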

[4] = tested on: Coxsackievirus B4; experiment: Antiviral activity against Coxsackievirus B4 infected in African green monkey Vero cells assessed as inhibition of virus-induced cytopathicity; format: functional, organism-based; outline: as §3
[5] = Aqueous solubility of the compound in PBS buffer at pH 7.4 after 24 hrs by HPLC analysis; format: physicochemical; conditions: pH 7.4, 24 h
[6] = tested on: Human betaherpesvirus 5; experiment: Antiviral activity against Cytomegalovirus AD169 infected in HEL cells assessed as inhibition of virus-induced cytopathicity; format: functional, organism-based
[7] = tested on: Felid alphaherpesvirus 1; experiment: Antiviral activity against Feline herpesvirus infected in cat CRFK cells assessed as inhibition of virus-induced cytopathicity; format: functional, organism-based; outline: as §3
[8] = tested on: Respiratory syncytial virus; experiment: Antiviral activity against Respiratory syncytial virus infected in human HeLa cells assessed as inhibition of virus-induced cytopathicity; format: functional, organism-based; outline: as §3
[9] = Cytotoxicity against cat CRFK cells assessed as cell viability by MTS assay; format: cell-based, Felis catus
Outline: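 CRFK cells were exposed to varying sample concentrations. Cell viability was measured with the colorimetric formazan-based MTS assay, and the 50% cytotoxic concentration (CC50) was derived from it.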

[10] = tested on: Influenza A virus; experiment: Antiviral activity against influenza A virus H1N1 infected in MDCK cells assessed as inhibition of virus-induced cytopathicity; format: functional, organism-based; outline: as §1
[11] = tested on: Vaccinia virus; experiment: Antiviral activity against Vaccinia virus infected in HEL cells assessed as inhibition of virus-induced cytopathicity; format: functional, organism-based; conditions: Orthopoxvirus vaccinia; outline: as §1
[12] = tested on: Human betaherpesvirus 5; experiment: Antiviral activity against Cytomegalovirus Davis infected in HEL cells assessed as inhibition of virus-induced cytopathicity; format: functional, organism-based
[13] = tested on: Human respirovirus 3; experiment: Antiviral activity against parainfluenza virus 3 infected in African green monkey Vero cells assessed as inhibition of virus-induced cytopathicity; format: functional, organism-based; outline: as §3
[14] = Solubility of the compound in octanol at pH 7.4 by HPLC analysis; format: physicochemical
[15] = tested on: Sindbis virus; experiment: Antiviral activity against Sindbis virus infected in African green monkey Vero cells assessed as inhibition of virus-induced cytopathicity; format: functional, organism-based
[16] = Selectivity index, ratio of CC50 for cat CRFK cells to IC50 for chloroquine-resistant asexual erythrocytic stage of Plasmodium falciparum Dd2; format: functional
Outline: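 Ratio of CRFK CC50 (μM) to Dd2 IC50 […]. CC50 is the 50% cytotoxic concentration in feline kidney CRFK cells, measured as cell viability by colorimetric formazan-based MTS assay. Dd2 IC50 is from the parasite LDH growth-inhibition assay.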

[17] = tested on: Plasmodium falciparum; experiment: Antiplasmodial activity against chloroquine-resistant asexual erythrocytic stage of Plasmodium falciparum Dd2 assessed as parasite growth inhibition by lactate dehydrogenase assay; format: functional, organism-based; outline: as §2
[18] = tested on: Coxsackievirus B4; experiment: Antiviral activity against Coxsackievirus B4 infected in human HeLa cells assessed as inhibition of virus-induced cytopathicity; format: functional, organism-based; outline: as §3
[19] = tested on: Vesicular stomatitis virus; experiment: Antiviral activity against Vesicular stomatitis virus infected in HEL cells assessed as inhibition of virus-induced cytopathicity; format: functional, organism-based; outline: as §1
[20] = tested on: Human alphaherpesvirus 1; experiment: Antiviral activity against HSV-1 KOS infected in HEL cells assessed as inhibition of virus-induced cytopathicity; format: functional, organism-based; outline: as §3
[21] = tested on: Human alphaherpesvirus 3; experiment: Antiviral activity against Varicella-zoster virus infected in HEL cells assessed as inhibition of virus-induced cytopathicity; format: functional, organism-based
[22] = tested on: Human alphaherpesvirus 2; experiment: Antiviral activity against HSV-2 G infected in HEL cells assessed as inhibition of virus-induced cytopathicity; format: functional, organism-based; conditions: strain G; outline: as §3
[23] = tested on: Influenza A virus H3N2; experiment: Antiviral activity against Influenza A virus H3N2 infected in MDCK cells assessed as inhibition of virus-induced cytopathicity; format: functional, organism-based; outline: as §1
[24] = Cytotoxicity against human HeLa cells assessed as alteration of cell morphology by microscopic analysis; format: cell-based; conditions: read-out: MIC
Outline: (§4)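 Cells (Vero, HEL, MDCK or HeLa) were exposed to a range of sample concentrations. The value reported is the concentration required to cause a microscopically detectable alteration of normal cell morphology.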

[25] = tested on: Mammalian orthoreovirus 1; experiment: Antiviral activity against Reovirus 1 infected in African green monkey Vero cells assessed as inhibition of virus-induced cytopathicity; format: functional, organism-based; outline: as §3
[26] = n-octanol-PBS buffer distribution coefficient, log D of the compound at pH 7.4 after 24 hrs by HPLC analysis; format: physicochemical
[27] = tested on: Punta Toro virus; experiment: Antiviral activity against Punta Toro virus infected in African green monkey Vero cells assessed as inhibition of virus-induced cytopathicity; format: functional, organism-based; outline: as §3
[28] = tested on: Human alphaherpesvirus 1; experiment: Antiviral activity against thymidine kinase-negative acyclovir-resistant HSV-1 KOS infected in HEL cells assessed as inhibition of virus-induced cytopathicity; format: functional, organism-based; outline: as §1
[29] = tested on: Escherichia coli; experiment: Binding affinity to Escherichia coli pUC18 DNA by fluorescence spectrophotometric analysis
Outline: (§5)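 Steady-state fluorescence titration at ambient temperature, with excitation at 330 nm and emission at 376 nm. […] Binding constant derived from the emission changes.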

[30] = tested on: Ferriprotoporphyrin IX; experiment: Binding affinity to monomeric Fe(III)PPIX at pH 7.4
Outline: (§6)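 UV-vis titration of monomeric Fe(III)PPIX (2.4 μM) with stepwise additions of compound (0−69 μM, in DMSO), in aqueous DMSO. Buffer was 0.02 M HEPES at pH 7.4 or 0.02 M MES at pH 5.6. Decrease of the Soret band at 402 nm was followed. Association constants were calculated from the titration curves. Stoichiometry was taken from Job's plot.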

[31] = tested on: Ferriprotoporphyrin IX; experiment: Binding affinity to monomeric Fe(III)PPIX by 1H NMR spectra analysis
[32] = tested on: MDCK; experiment: Cytotoxicity against MDCK cells assessed as alteration of cell morphology by microscopic analysis; format: cell-based, Canis lupus familiaris; conditions: dog; outline: as §4
[33] = tested on: Ferriprotoporphyrin IX; experiment: Binding affinity to monomeric Fe(III)PPIX at 5 umol by mass spectra analysis
Outline: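 Solution-phase mass spectra were recorded after adding monomeric heme (5 μmol) to the compound (5 μmol) in 40% aqueous DMSO. The region between 1008 and 1024 Da was examined for adduct signals.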

[34] = tested on: HEL; experiment: Cytotoxicity against HEL cells assessed as alteration of cell morphology by microscopic analysis; format: cell-based; conditions: human; outline: as §4
[35] = tested on: DNA; experiment: Binding affinity to calf thymus DNA assessed as hypochromic shift at 66.6 uM after 5 mins by UV-spectrophotometric analysis; format: nucleic-acid assay; conditions: Bos taurus
[36] = tested on: Vero; experiment: Cytotoxicity against African green monkey Vero cells assessed as alteration of cell morphology by microscopic analysis; format: cell-based; conditions: chlorocebus sabaeus; outline: as §4
[37] = tested on: DNA; experiment: Binding affinity to calf thymus DNA at 5:1 DNA to compound ratio by spectrophotometric analysis (reference value: 59.5 degC); format: nucleic-acid assay; conditions: Bos taurus
[38] = tested on: Heme; experiment: Binding affinity to mu-oxodimeric heme at pH 5.8
Outline: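 μ-Oxo dimer heme (10 μM) in 20 mM phosphate buffer, pH 5.8, titrated stepwise with compound (0.3−16 μM). Decrease in absorbance at 362 nm was monitored, and the binding constant was calculated from the titration curve.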

[39] = tested on: DNA; experiment: Binding affinity to calf thymus DNA by fluorescence spectrophotometric analysis; format: nucleic-acid assay; conditions: Bos taurus; outline: as §5
[40] = tested on: Heme; experiment: Binding affinity to heme assessed as inhibition of beta-hematin formation at 1.2 equiv after 1 hr by FT-IR spectroscopic analysis
[41] = tested on: Ferriprotoporphyrin IX; experiment: Binding affinity to monomeric Fe(III)PPIX at pH 5.6; outline: as §6
[42] = tested on: Plasmodium falciparum; experiment: Potency index, ratio of chloroquine IC50 to compound IC50 for chloroquine-resistant asexual erythrocytic stage of Plasmodium falciparum Dd2; format: functional

## Clc1ccc2c(NCCCCCCCCNc3ccnc(Cl)n3)ccnc2c1
[1]
  inhibition: inactive
[2]
  IC50: 912 nM
[3]
  inhibition: inactive
[4]
  inhibition: inactive
[5]
  solubility: 0.08 µM (≈ 0.0335 µg/mL)
[6]
  inhibition: inactive
[7]
  inhibition: inactive
[8]
  inhibition: inactive
[9]
  CC50: 8000 nM
[10]
  inhibition: inactive
[11]
  inhibition: inactive
[12]
  inhibition: inactive
[13]
  inhibition: inactive
[14]
  solubility: 2.41 µM (≈ 1.01 µg/mL)
[15]
  inhibition: inactive
[16]
  Ratio CC50/IC50: 9
[17]
  IC50: 883 nM
[18]
  inhibition: inactive
[19]
  inhibition: inactive
[20]
  inhibition: inactive
[21]
  inhibition: inactive
[22]
  inhibition: inactive
[23]
  inhibition: inactive
[24]
  MCC: 4 µM
[25]
  inhibition: inactive
[26]
  logD at 24 h: 1.48
[27]
  inhibition: inactive
[28]
  inhibition: inactive

## Clc1ccc2c(NCCCNc3nccc(N4CCCCC4)n3)ccnc2c1
[29]
  log Ks: 3.99
[1]
  inhibition: inactive
[2]
  IC50: 22.6 nM
[3]
  inhibition: inactive
[4]
  inhibition: inactive
[5]
  solubility: 0.25 µM (≈ 0.0992 µg/mL)
[6]
  inhibition: inactive
[30]
  log Ks: 4.63
[7]
  inhibition: inactive
[31]
  Activity: Active
[32]
  Activity: Non-toxic
[8]
  inhibition: inactive
[9]
  CC50: 9800 nM
[10]
  inhibition: inactive
[33]
  Activity: Active
[11]
  inhibition: inactive
[12]
  inhibition: inactive
[13]
  inhibition: inactive
[14]
  solubility: 1.74 µM (≈ 0.691 µg/mL)
[15]
  inhibition: inactive
[34]
  Activity: Non-toxic
[16]
  Ratio CC50/IC50: 228
[35]
  Activity: 23%
[17]
  IC50: 43 nM
[36]
  Activity: Non-toxic
[18]
  inhibition: inactive
[19]
  inhibition: inactive
[20]
  inhibition: inactive
[37]
  Tm: 67.8 °C
[38]
  log Ks: 5.84
[21]
  inhibition: inactive
[22]
  inhibition: inactive
[23]
  inhibition: inactive
[39]
  log Ks: 3.64
[24]
  MCC: 100 µM
[40]
  inhibition: Active
[41]
  log Ks: 4.59
[25]
  inhibition: inactive
[26]
  logD at 24 h: 0.845
[27]
  inhibition: inactive
[28]
  inhibition: inactive
[42]
  Ratio IC50: 3.2

## Clc1ccc2c(NCCCCNc3nccc(Cl)n3)ccnc2c1
[1]
  inhibition: inactive
[2]
  IC50: 179 nM
[3]
  inhibition: inactive
[4]
  inhibition: inactive
[5]
  solubility: 0.7 µM (≈ 0.254 µg/mL)
[6]
  inhibition: inactive
[7]
  inhibition: inactive
[8]
  inhibition: inactive
[9]
  CC50: > 100000 nM
[10]
  inhibition: inactive
[11]
  inhibition: inactive
[12]
  inhibition: inactive
[13]
  inhibition: inactive
[14]
  solubility: 3.86 µM (≈ 1.4 µg/mL)
[15]
  inhibition: inactive
[16]
  Ratio CC50/IC50: >518
[17]
  IC50: 193 nM
[18]
  inhibition: inactive
[19]
  inhibition: inactive
[20]
  inhibition: inactive
[21]
  inhibition: inactive
[22]
  inhibition: inactive
[23]
  inhibition: inactive
[24]
  MCC: 100 µM
[25]
  inhibition: inactive
[26]
  logD at 24 h: 0.742
[27]
  inhibition: inactive
[28]
  inhibition: inactive
